# Source: ChEMBL document CHEMBL2086264
# Calls of active or inactive are those of the source. The calls are words filed in the database; no cut-off is given here.
# Legend:
# [1] = test system: Streptococcus pneumoniae; assay: Antibacterial activity against Streptococcus pneumoniae R6 after overnight incubation by microbroth dilution assay; assay type: functional
# Method in brief: (§1)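 CLSI M7A7 microbroth dilution in Mueller-Hinton broth; S. pneumoniae broth given 5% lysed horse blood. DMSO stocks of 10 mg/mL; twofold dilutions to final 200–0.0125 µg/mL. Mid-log inoculum (OD600 0.5) diluted to final OD600 0.0005 (~10^5 CFU/mL). Overnight at 37°C; MIC is the lowest concentration inhibiting 90% of visible growth.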
# [2] = test system: Bacillus subtilis; assay: Antibacterial activity against Bacillus subtilis ATCC 23857 after overnight incubation by microbroth dilution assay; assay type: functional; method in brief: as §1
# [3] = test system: Enterococcus faecalis; assay: Antibacterial activity against Enterococcus faecalis ATCC 33186 after overnight incubation by microbroth dilution assay; assay type: functional
# Method in brief: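 CLSI microbroth dilution in Mueller-Hinton broth; compounds dissolved in DMSO, twofold serial dilutions giving final 200–0.0125 µg/mL. Inoculum from single colony grown at 37°C to mid-log (OD600 0.5), diluted to final OD600 0.0005 (~10^5 CFU/mL). Incubated overnight at 37°C; MIC = lowest concentration inhibiting 90% of visible growth.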
# [4] = test system: Bacillus anthracis; assay: Inhibition of DNA synthesis in Bacillus anthracis sterne assessed as Inhibition of [3H]thymidine incorporation into DNA incubated for 15 mins prior to [3H]thymidine addition measured after 30 mins by scintillation counting; assay type: functional, organism-based
# [5] = test system: Bacillus anthracis; assay: Inhibition of RNA synthesis in Bacillus anthracis sterne assessed as Inhibition of [3H]uracil incorporation into RNA incubated for 15 mins prior to [3H]uracil addition measured after 30 mins by scintillation counting; assay type: functional, organism-based
# [6] = test system: Bacillus anthracis; assay: Inhibition of protein synthesis in Bacillus anthracis sterne assessed as Inhibition of [3H]amino acid incorporation into protein incubated for 15 mins prior to [3H]amino acid addition measured after 30 mins by scintillation counting; assay type: functional, organism-based
# [7] = Inhibition of Staphylococcus aureus PlsY expressed in Escherichia coli FB23281 using [U-14C]glycerol-PO4 as substrate after 20 mins by scintillation counting
# Method in brief: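 Membranes from E. coli FB23281 (ΔplsY) expressing S. aureus PlsY (SA1187), 4 µg per reaction. pH 7.4 buffer of 100 mM Tris–HCl, 150 mM NaCl, 1 mg/mL BSA and 5 mM Na3VO4, with 100 µM [U-14C]glycerol-PO4. Started with 16:0-PO4 (final 100 µM), 20 min at 37°C. Spotted on filter discs, washed in graded ice-cold TCA, scintillation counted.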
# [8] = test system: Bacillus anthracis; assay: Antibacterial activity against Bacillus anthracis after overnight incubation by microbroth dilution assay; assay type: functional
# [9] = test system: Staphylococcus aureus; assay: Antibacterial activity against Staphylococcus aureus ATCC 29213 after overnight incubation by microbroth dilution assay; assay type: functional; method in brief: as §1
Compound,MIC90 [1] [µg/mL],MIC90 [2] [µg/mL],MIC90 [3] [µg/mL],inhibition [4],inhibition [5],inhibition [6],IC50 [7] [µM],MIC90 [8] [µg/mL],MIC90 [9] [µg/mL]
CCCCCCCCCCCCCCCC(=O)NS(=O)(=O)Oc1ccc(OC)cc1,12.5,3.12,3.12,Active,Active,Active,8,3.13,12.5
CCCCCCCCCCCCCCCC(=O)NS(=O)(=O)OC1CCCCC1 [CYCLOHEXYL PALMITOYLSULFAMATE],100,> 200,> 200,Active,Active,Active,5,6.25,> 200
CCCCCCCCCCCCCCCC(=O)NS(=O)(=O)OC1CCCC1 [CYCLOPENTYL PALMITOYLSULFAMATE],> 200,> 200,> 200,Active,Active,Active,> 100,> 100,> 200
O=C(CCCCCCc1ccccc1)NS(=O)(=O)Oc1ccccc1,50,> 200,100,Active,Active,Active,76,12.5,50
O=C(CCCCCc1ccccc1)NS(=O)(=O)Oc1ccccc1,50,> 200,50,Active,Active,Active,100,100,100
CCCCCCCCCCCCCCCC(=O)NS(=O)(=O)Oc1ccc(C(=O)OCC)cc1,1.56,> 200,> 200,Active,Active,Active,10,3.13,6.25
CCCCCCCCCCCCCCCC(=O)NS(=O)(=O)OC1CCNCC1,> 200,> 200,> 200,Active,Active,Active,> 100,> 100,> 200
C=CCCCCCCCCC(=O)NS(=O)(=O)Oc1ccc(OC)cc1,200,6.25,1.6,Active,Active,Active,27,12.5,12.5
CCCCCCCCCCCCCCCC(=O)NS(=O)(=O)Oc1cccc(Cl)c1,> 200,100,100,Active,Active,Active,14,3.13,> 200
CCCCCCCCCCCCCCCC(=O)NS(=O)(=O)Oc1ccc2c(OS(N)(=O)=O)coc2c1,3.13,100,100,Active,Active,Active,41,3.13,25
CCCCCCCCCCCCCC(=O)NS(=O)(=O)Oc1ccc(OC)cc1,> 200,> 200,6.25,Active,Active,Active,6,0.78,> 200
O=C(CCCCCCCCCCc1ccccc1)NS(=O)(=O)Oc1ccccc1,200,100,12.5,Active,Active,Active,8,3.13,6.25
CCCCCCCCCCCCCCCC(=O)NS(=O)(=O)Oc1ccc2c(c1)OCO2,3.13,> 200,> 200,Active,Active,Active,12,> 100,100
CCCCCCCCCCCCCCCC(=O)NS(=O)(=O)Oc1ccc2ncccc2c1,1.56,200,200,Active,Active,Active,9,3.13,> 200
CCCCCCCCCCCCCCCC(=O)NS(=O)(=O)Oc1ccc(C)cc1,> 200,200,200,Active,Active,Active,12,6.25,> 200
CCCCCCCCCCCCCCCC(=O)NS(=O)(=O)OC1CCOCC1,> 200,> 200,> 200,Active,Active,Active,30,3.13,> 200
CCCCCCCCCCCCCCCC(=O)NS(=O)(=O)Oc1ccc(Cl)c(Cl)c1,> 200,100,100,Active,Active,Active,9,12.5,> 200
CCCCCCCCCCCCCCCC(=O)NS(=O)(=O)OC1CCN(C(=O)OC(C)(C)C)CC1,> 200,> 200,> 200,Active,Active,Active,15,3.13,> 200
CCCCCCCCCCCCCCCC(=O)NS(=O)(=O)Oc1ccc(CCN)cc1,> 200,> 200,> 200,Active,Active,Active,> 100,> 100,> 200
CCCCCCCCCCCCCCCC(=O)NS(=O)(=O)Oc1ccc(CCNC(=O)OC(C)(C)C)cc1,3.13,> 200,> 200,Active,Active,Active,22,1.56,> 200
CCCCCCCCCCCCCCCC(=O)NS(=O)(=O)Oc1ccc(Cl)cc1,100,> 200,> 200,Active,Active,Active,6,6.25,> 200
CCCCCCCCCCCCCCCC(=O)NS(=O)(=O)OC1CCOC1 (stereo not drawn),> 200,> 200,> 200,Active,Active,Active,45,1.56,25
CCCCCCCCCCCCCCCC(=O)NS(=O)(=O)OC [METHYL PALMITOYLSULFAMATE],> 200,> 200,> 200,Active,Active,Active,80,> 100,> 200
CCCCCCCCCCCCCCCC(=O)NS(=O)(=O)Oc1ccccc1 [PHENYL PALMITOYLSULFAMATE],> 200,50,50,Active,Active,Active,8,3.13,> 200
O=C(/C=C/c1ccc(-c2ccccc2)cc1)NS(=O)(=O)Oc1ccccc1,100,> 200,50,Active,Active,Active,> 100,100,25
CCCCCCCCCCCCCCCC(=O)NS(=O)(=O)Oc1ccc(-c2ccc([N+](=O)[O-])cc2)cc1,0.78,> 200,> 200,Active,Active,Active,11,1.56,100
CCCCCCCCCCCCCCCC(=O)NS(=O)(=O)Oc1ccc(CC(=O)OC)cc1,0.78,> 200,> 200,Active,Active,Active,11,3.13,25
